The source made the active and inactive calls. No cut-off for these calls is given here.

Biological target in the first test: not listed separately
Put plainly: Displacement of [125I]-TZDM from amyloid beta 1 to 42 after 2 hrs by gamma counting.
Conditions: not given
The method, boiled down: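 Aβ1-42 aggregated at 0.25 mg/mL in pH 7.4 buffer (10 mM sodium phosphate, 1 mM EDTA), 37 °C for 42 h with shaking. Fibrils (28 nM final) mixed with [125I]TZDM and inhibitor (10^-5 to 10^-10 M in EtOH) in PBS (0.2 M, pH 7.4). Incubated 2 h at 37 °C; nonspecific binding taken with 100 nM TZDM. Bound and free separated by vacuum filtration through glass fibre filters, washed with cold PBS containing 10% ethanol, then counted; Ki reported.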
(In general: Loss of bound radioactivity is the signal in a displacement assay; it reports binding, not function.)
In general, Ki refers to the equilibrium dissociation constant of an inhibitor or competing ligand from its target. Higher therefore signals lower affinity. In the case of `Fc1ccc(/C=C/c2ccc(-c3ccc(Br)s3)s2)cc1`, affinity was put at a Ki of 0.81 nM and the inhibition result was “Dose-dependent effect”.
In the case of `Fc1ccc(/C=C/c2ccc(-c3ccc(I)s3)s2)cc1`, the affinity corresponds to a Ki of 0.55 nM and the inhibition result was “Dose-dependent effect”.
Regarding `CC(C)(C)c1ccc(/C=C/c2ccc(-c3cccs3)s2)cc1`, the Ki worked out at 0.73 nM and the inhibition result is “Dose-dependent effect”.
On the same counts, the results for `O=[N+]([O-])c1ccc(/C=C/c2ccc(-c3cccs3)s2)cc1` are 0.56 nM and “Dose-dependent effect”.
Regarding `CN(C)c1ccc(/C=C/c2ccc(-c3cccs3)s2)cc1`, the affinity corresponds to a Ki of 0.73 nM and the inhibition entry is “Dose-dependent effect”.
As for `CC(C)(C)c1ccc(/C=C/c2ccc(-c3ccc(I)s3)s2)cc1`, the Ki worked out at 1.58 nM and the inhibition result was “Dose-dependent effect”.
In the case of `Cc1ccc(/C=C/c2ccc(-c3ccc(Br)s3)s2)cc1`, affinity was put at a Ki of 0.45 nM and the inhibition entry was “Dose-dependent effect”.
On the same counts, the results for `Cc1ccc(/C=C/c2ccc(-c3ccc(I)s3)s2)cc1` are 0.8 nM and “Dose-dependent effect”.
As to `Cc1ccc(/C=C/c2ccc(-c3cccs3)s2)cc1`, the Ki was 1.15 nM and the inhibition result was “Dose-dependent effect”.
On the same counts, the results for `Fc1ccc(/C=C/c2ccc(-c3cccs3)s2)cc1` are 4.06 nM and “Dose-dependent effect”.
As for `O=[N+]([O-])c1ccc(/C=C/c2ccc(-c3ccc(Br)s3)s2)cc1`, affinity was put at a Ki of 0.1 nM and the inhibition entry is “Dose-dependent effect”.
As for `COc1ccc(/C=C/c2ccc(-c3ccc(Br)s3)s2)cc1`, affinity was put at a Ki of 0.72 nM and the inhibition result is “Dose-dependent effect”.
Take `COc1ccc(/C=C/c2ccc(-c3cccs3)s2)cc1`: the affinity, expressed as Ki, was 1.48 nM and the inhibition result was “Dose-dependent effect”.
On the same counts, the results for `Clc1ccc(/C=C/c2ccc(-c3ccc(Br)s3)s2)cc1` are 1.02 nM and “Dose-dependent effect”.
For `Nc1ccc(/C=C/c2ccc(-c3cccs3)s2)cc1`, the Ki was determined as 41 nM and the inhibition entry is “Dose-dependent effect”.
For `Oc1ccc(/C=C/c2ccc(-c3ccc(Br)s3)s2)cc1`, the inhibition constant (Ki) turned out to be 3.6 nM and the inhibition result was “Dose-dependent effect”.
For `Brc1ccc(/C=C/c2ccc(-c3ccc(I)s3)s2)cc1`, the affinity, expressed as Ki, was 0.19 nM and the inhibition entry was “Dose-dependent effect”.
`CN(C)c1ccc(/C=C/c2ccc(-c3ccc(Br)s3)s2)cc1`: the Ki turned out to be 0.36 nM and the inhibition result was “Dose-dependent effect”.
For `Brc1ccc(/C=C/c2ccc(-c3ccc(Br)s3)s2)cc1`, the affinity, expressed as Ki, was 0.22 nM and the inhibition result is “Dose-dependent effect”.
On the same counts, the results for `Ic1ccc(/C=C/c2ccc(-c3ccc(I)s3)s2)cc1` are 0.63 nM and “Dose-dependent effect”.
Turning to `COc1ccc(/C=C/c2ccc(-c3ccc(I)s3)s2)cc1`, the Ki amounted to 0.3 nM and the inhibition result is “Dose-dependent effect”.
On the same counts, the results for `CC(C)(C)c1ccc(/C=C/c2ccc(-c3ccc(Br)s3)s2)cc1` are 0.95 nM and “Dose-dependent effect”.
Turning to `Ic1ccc(-c2ccc(/C=C/c3ccccc3)s2)s1`, the Ki was 0.24 nM and the inhibition result is “Dose-dependent effect”.
Regarding `Clc1ccc(/C=C/c2ccc(-c3ccc(I)s3)s2)cc1`, affinity was put at a Ki of 1.1 nM and the inhibition entry was “Dose-dependent effect”.
As for `Ic1ccc(/C=C/c2ccc(-c3cccs3)s2)cc1`, affinity was put at a Ki of 0.92 nM and the inhibition result was “Dose-dependent effect”.
On to `Brc1ccc(-c2ccc(/C=C/c3ccc(I)cc3)s2)s1`, for which the affinity, expressed as Ki, was 0.51 nM and the inhibition entry was “Dose-dependent effect”.
Turning to `Clc1ccc(/C=C/c2ccc(-c3cccs3)s2)cc1`, the Ki stood at 0.74 nM and the inhibition entry was “Dose-dependent effect”.
On to `Brc1ccc(/C=C/c2ccc(-c3cccs3)s2)cc1`, for which the Ki was determined as 0.99 nM and the inhibition result is “Dose-dependent effect”.
Regarding `C(=C\c1ccc(-c2cccs2)s1)/c1ccccc1`, the Ki was determined as 4.78 nM and the inhibition result was “Dose-dependent effect”.
For the compound `Brc1ccc(-c2ccc(/C=C/c3ccccc3)s2)s1`, the Ki came out at 1.32 nM and the inhibition entry is “Dose-dependent effect”.

A further test is filed under the species Mus musculus. The experiment in a line: Binding affinity to amyloid beta in APP/PS1 transgenic C57 mouse brain cortex at 5 uCi/100 uL after 30 mins by autoradiography. Format: tissue-based. Particulars: tested as the 125I-labelled form. The method, boiled down: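 Deparaffinized transgenic mouse brain sections incubated 30 min at room temperature with [125I]-labelled tracer (5 μCi/100 μL). Washed with saturated Li2CO3 in 40% EtOH for 3 min, then 40% EtOH for 3 min, then rinsed 30 s in water. Plaques checked afterwards by thioflavin-S (1 μM) fluorescence staining of the same sections.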
With `COc1ccc(/C=C/c2ccc(-c3ccc(I)s3)s2)cc1`, the outcome was Active.
The same measure, in the same setting: to `Ic1ccc(/C=C/c2ccc(-c3cccs3)s2)cc1` belongs “Active”.

The species entered for another test is Mus musculus. Put plainly: Binding affinity to amyloid beta in APP/PS1 transgenic C57 mouse brain at 1 uM after 10 mins by fluorescence assay.
Conditions: not given
Format: tissue-based. A digest of the protocol: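 Paraffin-embedded brain sections (10 μm) from APP/PS1 C57 transgenic mouse, deparaffinized through xylene and graded ethanol, then PBS (0.2 M, pH 7.4) 30 min. Sections incubated 10 min with compound (1 μM in 20% ethanol), washed with 50% ethanol and PBS. Confocal fluorescence read at excitation 405 nm, 505 nm long-pass. Plaques confirmed with thioflavin-S (1 μM) on adjacent sections.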
For the compound `CC(C)(C)c1ccc(/C=C/c2ccc(-c3cccs3)s2)cc1`, the result was Active.
The same measure, in the same setting: to `CN(C)c1ccc(/C=C/c2ccc(-c3cccs3)s2)cc1` belongs “Active”; to `O=[N+]([O-])c1ccc(/C=C/c2ccc(-c3ccc(Br)s3)s2)cc1`, “Active”.
For the compound `CN(C)c1ccc(/C=C/c2ccc(-c3ccc(Br)s3)s2)cc1`, the outcome was Active.

(Values after ChEMBL document CHEMBL1795269, “Novel (E)-5-styryl-2,2'-bithiophene derivatives as ligands for β-amyloid plaques” (Eur J Med Chem, 2011).)
